Measured values published in the RNAGym collection of RNA variant scans (doi:10.1038/s41586-018-0170-7).

B1: tRNA (parent)
chain: GUUCCGUUGGCGUAAUGGUAACGCGUCUCCCUCCUAAGGAGAAGACUGCGGGUUCGAGUCCCGUACGGAACG

Variants of: B1
Assay: yeast fitness, log relative to wild type (ln ratio); higher = fitter; tRNA-Arg(CCU), competitive growth, 37 C, 1 M NaCl
Summary of the method: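 Two independent transformations put a combinatorial tRNA-Arg(CCU) variant library on a HIS3 centromeric plasmid into BY4742 lacking the chromosomal gene. Pools were grown in SC-HIS at 30 °C for 4 generations, then in SC-HIS 1M NaCl at 37 °C for ~6.5 generations (~26.5 h), with three outputs taken per input. Fitness compares a genotype's generations with the wild type's as a natural log ratio. Those generations are OD-scaled log2 output/input frequencies, inverse-variance weighted across replicates, from 125 bp paired-end Illumina counts.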

Question: For U2C G6A C27U C66U A70G, which “yeast fitness (ln)” value is on record?
Answer: The value was -0.0339.

Question: Which “yeast fitness (ln)” value does the source give for G1A U2C C27U C46U A70U here?
Answer: Its value is -0.127.

Question: Which “yeast fitness (ln)” value does the source give for G1A U2C C27U C46U A70G here?
Answer: Its value is -0.0417.

Question: Which “yeast fitness (ln)” value does the source give for G1A U2C C27U C66U A69G A70G C71U here?
Answer: Its value is -0.585.

Question: For U2C G6U C27U A43C C46U C66A A70G, which “yeast fitness (ln)” value is on record?
Answer: Its value is -0.0237.

Question: Which “yeast fitness (ln)” value does the source give for G1A G6U C27U A43C C66A C71U here?
Answer: The value was -0.498.

Question: Which “yeast fitness (ln)” value does the source give for G1A U2G G6U C27U A43C C46U C66A C71U here?
Answer: The value was -0.41.

Question: For G1A G6U C66U C71U, which “yeast fitness (ln)” value is on record?
Answer: The value was -0.425.

Question: With G1A U2C C27U C66U A70G as the variant, how does the “yeast fitness (ln)” value read?
Answer: The value was -0.0715.

Question: Which “yeast fitness (ln)” value does the source give for G1A G6A A43C A70U C71U here?
Answer: The value was -0.218.

Question: Which “yeast fitness (ln)” value does the source give for U2G C27U C46U C66A A70U C71U here?
Answer: The value was -0.134.

Question: Which “yeast fitness (ln)” value does the source give for C27U A43C C66U A69G A70G C71U here?
Answer: The value was -0.318.

Question: For U2G G6A C27U A43C C46U C66U A69G A70G, which “yeast fitness (ln)” value is on record?
Answer: The value was -0.23.

Question: Which “yeast fitness (ln)” value does the source give for U2G G6U C46U C71U here?
Answer: Its value is -0.134.

Question: Which “yeast fitness (ln)” value does the source give for U2C G6U C27U C46U C66U A69G A70U C71U here?
Answer: The value was -0.546.

Question: With U2G C27U A43C C66U C71U as the variant, how does the “yeast fitness (ln)” value read?
Answer: Its value is -0.364.

Question: For G1A U2C G6U C27U A43C, which “yeast fitness (ln)” value is on record?
Answer: The value was -0.181.

Question: With G1A G6U C46U as the variant, how does the “yeast fitness (ln)” value read?
Answer: The value was -0.0505.

Question: Which “yeast fitness (ln)” value does the source give for G6U C27U A43C C46U A70G C71U here?
Answer: Its value is -0.337.

Question: For U2G G6A C66U C71U, which “yeast fitness (ln)” value is on record?
Answer: The value was -0.134.

Question: For G6U C27U A43C A70G C71U, which “yeast fitness (ln)” value is on record?
Answer: Its value is -0.348.

Question: Which “yeast fitness (ln)” value does the source give for C66A A69G here?
Answer: Its value is -0.0295.

Question: With G1A U2C G6U C27U C66A A70G as the variant, how does the “yeast fitness (ln)” value read?
Answer: Its value is -0.141.

Question: For G1A G6A C27U C46U, which “yeast fitness (ln)” value is on record?
Answer: Its value is -0.143.

Question: With G1A U2G A43C A69G A70G as the variant, how does the “yeast fitness (ln)” value read?
Answer: The value was -0.172.

Question: For A43C C46U C66U, which “yeast fitness (ln)” value is on record?
Answer: Its value is -0.0822.

Question: For A70U, which “yeast fitness (ln)” value is on record?
Answer: The value was 0.00232.

Question: For G1A U2C C27U A43C C46U C66U A70G C71U, which “yeast fitness (ln)” value is on record?
Answer: The value was -0.4.

Question: Which “yeast fitness (ln)” value does the source give for G6A A43C C46U A70G C71U here?
Answer: Its value is -0.207.

Question: For G1A U2C G6U C66A A70G, which “yeast fitness (ln)” value is on record?
Answer: The value was -0.0212.

Question: With G1A C27U C46U C66U A69G A70U C71U as the variant, how does the “yeast fitness (ln)” value read?
Answer: Its value is -0.504.

Question: Which “yeast fitness (ln)” value does the source give for G1A U2C C66U A70G C71U here?
Answer: The value was 0.00307.

Question: With G1A G6U C46U C66U A70U C71U as the variant, how does the “yeast fitness (ln)” value read?
Answer: Its value is -0.298.

Question: With U2G G6U C27U C46U C66A A69G C71U as the variant, how does the “yeast fitness (ln)” value read?
Answer: The value was -0.293.

Question: Which “yeast fitness (ln)” value does the source give for U2C C27U A43C C66A A70G C71U here?
Answer: Its value is -0.111.

Question: With G1A G6U A43C A69G A70U as the variant, how does the “yeast fitness (ln)” value read?
Answer: Its value is -0.326.

Question: Which “yeast fitness (ln)” value does the source give for U2G G6A A43C C66A C71U here?
Answer: The value was -0.347.

Question: With G1A C66A A70U C71U as the variant, how does the “yeast fitness (ln)” value read?
Answer: The value was -0.144.

Question: With G6U C27U C66U as the variant, how does the “yeast fitness (ln)” value read?
Answer: The value was -0.321.

Question: Which “yeast fitness (ln)” value does the source give for G1A U2G G6U C46U C66A A70G C71U here?
Answer: The value was -0.511.

Question: With G1A G6A A43C C46U C66U A69G A70U as the variant, how does the “yeast fitness (ln)” value read?
Answer: Its value is -0.479.

Question: Which “yeast fitness (ln)” value does the source give for U2G G6U C27U A43C C46U C66A A70G here?
Answer: Its value is -0.21.

Question: For U2G G6U C27U A43C C46U C66A A70U, which “yeast fitness (ln)” value is on record?
Answer: Its value is -0.017.

Question: For C27U A43C C46U C66A C71U, which “yeast fitness (ln)” value is on record?
Answer: Its value is -0.173.

Question: With C46U A70U C71U as the variant, how does the “yeast fitness (ln)” value read?
Answer: Its value is -0.129.

Question: With G1A G6U C27U C46U as the variant, how does the “yeast fitness (ln)” value read?
Answer: The value was -0.207.

Question: Which “yeast fitness (ln)” value does the source give for U2G G6U C27U A43C C66A C71U here?
Answer: Its value is -0.39.

Question: With U2C G6U C27U A43C C66U A70G C71U as the variant, how does the “yeast fitness (ln)” value read?
Answer: The value was -0.313.

Question: For G1A G6U C27U C46U A69G C71U, which “yeast fitness (ln)” value is on record?
Answer: The value was -0.291.

Question: For C27U A70G, which “yeast fitness (ln)” value is on record?
Answer: The value was -0.037.

Question: Which “yeast fitness (ln)” value does the source give for G1A C27U C46U C66U A70G here?
Answer: The value was -0.157.

Question: For G1A U2C G6A C27U A43C A70U C71U, which “yeast fitness (ln)” value is on record?
Answer: The value was -0.186.

Question: Which “yeast fitness (ln)” value does the source give for U2G C27U A69G A70G C71U here?
Answer: The value was -0.178.

Question: For U2C G6U C46U C66A A70G C71U, which “yeast fitness (ln)” value is on record?
Answer: Its value is -0.0101.

Question: For U2G C27U A43C C46U C66U A70U C71U, which “yeast fitness (ln)” value is on record?
Answer: The value was -0.265.

Question: With G6A C27U A43C C46U A69G A70G C71U as the variant, how does the “yeast fitness (ln)” value read?
Answer: Its value is -0.306.

Question: For G1A U2C A43C C46U A70U C71U, which “yeast fitness (ln)” value is on record?
Answer: Its value is -0.0746.

Question: With U2C G6A C27U A43C C66U A70U as the variant, how does the “yeast fitness (ln)” value read?
Answer: The value was -0.091.

Question: Which “yeast fitness (ln)” value does the source give for G1A U2C C27U A43C here?
Answer: The value was -0.0395.

Question: For G1A U2G G6A C27U A43C C46U C66A A70G C71U, which “yeast fitness (ln)” value is on record?
Answer: Its value is -0.478.

Question: With G1A U2G G6A C46U A70U as the variant, how does the “yeast fitness (ln)” value read?
Answer: Its value is -0.143.

Question: For G1A U2G G6U C27U A43C C46U C66A, which “yeast fitness (ln)” value is on record?
Answer: Its value is -0.25.

Question: For G1A G6A C27U C46U C66A A69G A70G C71U, which “yeast fitness (ln)” value is on record?
Answer: Its value is -0.145.

Question: With G1A U2G G6U C27U C46U A70G as the variant, how does the “yeast fitness (ln)” value read?
Answer: Its value is -0.274.

Question: For G1A U2C G6U C46U C71U, which “yeast fitness (ln)” value is on record?
Answer: The value was -0.111.

Question: For G1A U2G G6U A43C A70G C71U, which “yeast fitness (ln)” value is on record?
Answer: Its value is -0.323.

Question: For G6U C27U C46U A69G A70U C71U, which “yeast fitness (ln)” value is on record?
Answer: Its value is -0.457.

Question: Which “yeast fitness (ln)” value does the source give for G6U C66U A70G C71U here?
Answer: The value was -0.168.

Question: Which “yeast fitness (ln)” value does the source give for G6U C46U A70G here?
Answer: The value was -0.284.

Question: For U2C G6A C27U C66U, which “yeast fitness (ln)” value is on record?
Answer: The value was -0.217.

Question: For G6U C27U C46U C66A A69G A70U C71U, which “yeast fitness (ln)” value is on record?
Answer: The value was -0.328.

Question: Which “yeast fitness (ln)” value does the source give for U2G G6A C66U here?
Answer: Its value is -0.0956.

Question: Which “yeast fitness (ln)” value does the source give for U2C A69G A70G here?
Answer: The value was -0.0175.

Question: For U2G C46U A69G C71U, which “yeast fitness (ln)” value is on record?
Answer: The value was -0.0879.

Question: For U2C G6U C27U C66U A69G A70G, which “yeast fitness (ln)” value is on record?
Answer: The value was -0.277.

Question: For U2C C27U A43C C66U A69G C71U, which “yeast fitness (ln)” value is on record?
Answer: Its value is -0.388.

Question: With G1A U2G G6A C27U C46U A69G C71U as the variant, how does the “yeast fitness (ln)” value read?
Answer: The value was -0.269.

Question: For U2G C66U C71U, which “yeast fitness (ln)” value is on record?
Answer: The value was -0.181.

Question: Which “yeast fitness (ln)” value does the source give for G1A U2G G6U C27U A69G A70G C71U here?
Answer: Its value is -0.448.

Question: With U2G C27U A43C C46U C66A A70U as the variant, how does the “yeast fitness (ln)” value read?
Answer: The value was -0.0794.

Question: For G1A G6A C27U C66U A69G A70U C71U, which “yeast fitness (ln)” value is on record?
Answer: Its value is -0.387.

Question: For U2G G6U C27U C46U A70G, which “yeast fitness (ln)” value is on record?
Answer: The value was -0.156.

Question: With G1A U2G G6U C66U A70U C71U as the variant, how does the “yeast fitness (ln)” value read?
Answer: Its value is -0.351.

Question: With C66U A70U as the variant, how does the “yeast fitness (ln)” value read?
Answer: Its value is -0.0848.
